Data on 12 compounds can be found in ChEMBL document CHEMBL1127061, “Hemicholinium and related lipids: inhibitors of protein kinase C” (J Med Chem, 1993).

The experiment addresses Protein kinase C (PKC). Briefly: Inhibition of protein kinase C (PKC) purified from rat brain. A digest of the protocol:
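Mostly purified rat brain PKC, histone kinase assay on ice-set tubes: 3 nM TPA, 8 μg/mL phosphatidylserine, 1 mM EGTA (no calcium), 4% glycerol, 20 mM Tris-Cl pH 7.4. Started with [γ-32P]ATP (20 μM), MgCl2 10 mM, p-nitrophenyl phosphate 5 mM, lysine-rich histone 240 μg/mL; 30 °C, 10 min; radioactivity counted. Compounds 0.16–160 μg/mL, 2.4% DMSO final; duplicate runs averaged.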
In turn, `CCCCCCCCCCCCCCCCCC1(O)C[N+](C)(C)CCO1.[Br-]` (configuration not stated) returned a concentration for half-maximal inhibition (IC50) of 7.1 µM.

`CCCCCCCCCCCCCC1(O)C[N+](C)(C)CCO1.[Br-]` (configuration not stated) returned an IC50 of 12 µM.

With `CCCCCCCCCCCCCCC[C@@]1(O)C[N+](C)(C)C[C@@H](CC(=O)[O-])O1` [HEMIACYLCARNITINIUM], the IC50 worked out at 49.6 µM.

Consider `CCCCCCCCCCCCCCCCC1(O)C[N+](C)(C)CCO1.[Br-]` (configuration not stated), for which the IC50 was 7.6 µM.

Compound `CCCCCCCCCCCCC1(O)C[N+](C)(C)CCO1.[Br-]` (configuration not stated) showed an IC50 of 13 µM.

Compound `CCCCCCCCCCCCCCCC(=O)C[N+](C)(C)CCCO.[Br-]` yielded an IC50 of 6.9 µM.

On to `CCCCCCCCCCCCCCCCCCC1(O)C[N+](C)(C)CCO1.[Br-]` (configuration not stated), for which the IC50 is 6.5 µM.

As to `CCCCCCCCCCCCCCCC1(OC)C[N+](C)(C)CCO1.[Br-]` (configuration not stated), the IC50 amounted to 3.9 µM.

`CCCCCCCCCCCCCCCC(=O)OC(CC(=O)[O-])C[N+](C)(C)C` (racemic) [Palmitoyl-carnitine] returned an IC50 of 15.8 µM.

`CCCCCCCCCCC1(O)C[N+](C)(C)CCO1.[Br-]` (configuration not stated) yielded an IC50 of 170 µM.

Take `CCCCCCCCCCCCCCC1(O)C[N+](C)(C)CCO1.[Br-]` (configuration not stated): the IC50 stood at 7.6 µM.

`CCCCCCCCCCCCCCCC1(O)C[N+](C)(C)CCO1.[Br-]` (configuration not stated) showed an IC50 of 7.3 µM.
